CHOP inh: inhibitors of CHOP induction in ER stress response; inhibition, % at 10 µM; AID 2732; CHO-K1 CHOP-promoter luciferase, tunicamycin-induced, 15-18 h; hit rate 3.8% among 220,000;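 active = compounds that reduced the stress-induced luciferase reporter signal by more than about 70% of percent inhibition, limit read from the data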;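 also: 0% = tunicamycin plus vehicle and 100% = wells without tunicamycin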
UPR XBP1 act: adaptive UPR (XBP1) activation; AID 463104; activation, % at 20 µM; CHO-XBP1 luciferase reporter, IRE1-XBP1 UPR activation, luminescence; percent of tunicamycin response, DMSO as zero; hit rate 0.33% among 330,000;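 active = versus positive control, 20 µM dose yields 30% or more activation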;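 also: 100% = tunicamycin at 10 µg/mL and 0% = DMSO only wells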
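Material: CHO cell line with stable XBP1 luciferase reporter; buffer or medium: F12 medium containing 10% fetal bovine serum; compound: single point, 20 µM final compound, 1% DMSO; incubation: 6 h treatment, 37 °C; measured by: glow luminescence from Steady-Glo reagent; evaluation: activation, % of tunicamycin; control set: tunicamycin high, DMSO low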
FXN GAA850 act: activators of GAA850 frataxin (FXN) promoter; HEK293 lucGAA850 FXN promoter luciferase reporter, 24 h; percent of 10 µM SAHA response; activation, % at 6 µM; hit rate 0.56% among 360,000;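 active = activation above the average of all compounds screened plus 3 SD, cutoff fixed separately per campaign, cut at about 7.5% in these data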;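 also: 0% = DMSO wells and 100% = 10 µM SAHA wells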
UPR CHOP act: apoptotic UPR (CHOP) activation; activation, % at 10 µM; AID 449763; hit rate 0.34% among 330,000; CHO-CHOP luciferase reporter, luminescence; percent of tunicamycin response over DMSO baseline;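 active = at 10 µM dose, activation of 40% or more, normalized to positive control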;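 also: 100% = tunicamycin at 10 µg/mL and 0% = DMSO alone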
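Assay system: CHO-CHOP cells, stable luciferase reporter of PERK-eIF2a-CHOP signalling / Buffer or medium: F12 plus 10% serum / Compound dosing: one dose, 10 µM in 0.5% DMSO / Times: 6 h compound treatment, 37 °C / Technique: luciferase luminescence / Read-out: % reporter activation, DMSO baseline versus tunicamycin full activation / Benchmarks: tunicamycin and DMSO controls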
* marks the source's active call; other numbers are inactive results; x = not tested or not shown. The entries come from a sample that favours hits as a whole.

SMILES	CHOP inh	UPR XBP1 act	FXN GAA850 act	UPR CHOP act
O=C1/C(=C/c2cccnc2)Oc2cc(OS(=O)(=O)c3ccc(Cl)cc3)ccc21	78.2*	0.4	0.6	1.8
O=S(=O)(c1ccc(Cl)cc1)N1CCCC1c1nc2ccccc2s1 (centres undefined)	30.6	1.5	0.0	0.3
CCOC(=O)Cn1c2ccccc2c2nc3ccccc3nc21	92.8*	4.8	0.9	0.7
Clc1ccc(-c2nnc(CSc3nnc(-c4cccs4)o3)o2)cc1	70.4*	-2.3	1.4	3.2
Cc1cc(C)n2nc(C(=O)OCC(=O)NC3CCS(=O)(=O)C3)nc2n1 (centres undefined)	x	x	0.4	x
CCOC(=O)C1=C(C)NC(SCC(=O)Nc2nc(C)cs2)=C(C#N)C1c1cccs1 (centres undefined)	74.5*	-1.6	x	0.0
COc1ccc(N(CC(=O)Nc2cccc(C)c2)S(=O)(=O)c2c(C)noc2C)cc1	x	-9.2	-2.4	-1.2
COC(=O)c1ccccc1NC(=O)c1ccccc1N(C)S(=O)(=O)c1ccccc1	4.7	-0.4	3.1	0.1
Cc1cc(O)ccc1-c1cccc2nccn12	x	x	0.0	x
CC(=O)Nc1ccc(NC(=O)CSc2ncc(C(=O)Nc3ccc(Cl)cc3)c(=O)n2C)cc1	x	-1.7	2.5	5.0
CC(C)(C)c1ccc(C(=O)CC(=O)c2cc(Cl)ccc2O)cc1	47.3	11.2	3.2	14.8
Cc1ccccc1C(=O)NC(=S)Nc1ccc(S(=O)(=O)N(C)c2ccccc2)cc1	76.9*	-4.1	0.5	-0.2
COc1cccc(NC(=O)Nc2ccc(C)c(Cl)c2)c1	87.8*	-0.1	6.2	7.6
COc1ccc(C2=Nn3c(nnc3-c3ccccc3Cl)SC2)cc1OCC1CC1	x	11.6	-2.9	-0.2
COc1ccc(NC(=O)c2nc[nH]c2C(=O)N[C@@H](CC(C)C)C(=O)OC(C)(C)C)cc1	76.1*	5.8	0.9	-0.5
Cc1[nH]n(C(N)=S)c(=O)c1N=Nc1cccc(Cl)c1	x	-3.2	2.3	0.8
CC(=O)c1sc(NC(=O)COc2ccc(C(C)C)c(C)c2)nc1C	77.4*	0.2	-1.0	0.6
COc1cc(/C=N/NC(=O)COc2c(C)cc([N+](=O)[O-])cc2C)ccc1OC(=O)c1ccccc1	48.6	4.8	3.3	0.8
CC(=O)Nc1cc(-c2ccc(N(C)C)cc2)cn2c(-c3ccc(F)cc3)cnc12	x	x	4.0	x
COc1ccccc1C(=O)NCC(=O)N(C)Cc1nc2ccccc2c(=O)[nH]1	x	x	-1.7	x
CCOC(=O)C1(C)CCN1C(=O)c1ccc(OC)c(OC)c1 (centres undefined)	x	x	0.3	x
CC1(C(=O)NS(=O)(=O)c2ccc(F)cc2F)CCN1C(=O)CC1CCCC1 (centres undefined)	x	x	0.0	x
Cc1ccc(-c2nnc(SCc3ccccc3F)o2)cc1	74.9*	-0.8	3.5	1.2
O=C(Nc1ccc(Cl)cc1Cl)c1ccc2c(=O)n3c(nc2c1)CCC3	x	0.9	5.3	9.9
CCOC(=O)Cn1nnnc1CN(CCc1ccccc1)Cc1cc2cc(CC)ccc2[nH]c1=O	80.5*	-0.5	6.7	2.0
SMILES	CHOP inh	UPR XBP1 act	FXN GAA850 act	UPR CHOP act
Cc1nc(NC(=O)C(C)(C)C)sc1-c1csc(N)n1	x	x	-0.8	x
CC(C)n1c2ccccc2c2nnc(SCC(=O)OCN3C(=O)c4ccccc4C3=O)nc21	90.5*	-0.7	-0.4	0.9
Cc1ccc(-c2nn3c(C)nnc3s2)cc1NC(=O)C(C)C	20.6	1.0	0.8	-1.5
Cc1cc(C)cc(-c2nc(-c3ccncc3)no2)c1	84.5*	6.8	5.7	4.1
O=C(c1ccc(CSc2nc3ccncc3[nH]2)cc1)N1CCN(c2cccc(Cl)c2)CC1	83.1*	2.7	-2.3	11.9
OCCNc1nc(Nc2ccccc2)nc2ccccc12	-6.7	24.3	-1.5	2.4
COCCN1C(=O)c2cc(C(=O)Nc3cccc(F)c3)ccc2C1Nc1cccc(F)c1 (centres undefined)	89.5*	0.8	-4.2	1.3
CCCCN(C(=O)c1ccco1)c1nnc(-c2cc(OC)c(OC)c(OC)c2)s1	72.6*	1.0	-1.0	0.7
CCOc1ccc(-c2cc(C(=O)Nc3ccc(F)cc3)[nH]n2)c(C)c1	x	x	4.2	x
O=S1(=O)c2ccccc2N=NN1Cc1cc(Cl)cc(Cl)c1	92.4*	-2.9	x	-0.2
CCCCN1C(=O)C(CC(=O)NCCN2CCOCC2)CC(C(=O)N(C)C)=C1C (centres undefined)	x	x	1.1	x
O=C(NCc1ccc2c(c1)OCO2)c1ccc(CS(=O)(=O)c2ccc(Br)cc2)o1	74.1*	-6.0	-1.7	-0.7
O=C(Nc1cccc(C(F)(F)F)c1)c1cccnc1NCCc1ccccc1	75.0*	3.3	3.2	3.6
CC1CCc2c(sc(NC(=O)C3=COCCO3)c2C(N)=O)C1 (centres undefined)	x	6.3	2.8	4.8
Cc1cc(N2CCC(C)CC2)nc2cccc(O)c12	82.2*	0.1	0.6	0.9
CCOC(=O)c1c(-c2ccc(C)o2)csc1NC(=O)CN1CCCCC1	34.6	-2.2	3.4	0.5
COc1ccccc1NC(=O)CCNC(=O)C1CCN(S(=O)(=O)c2ccccc2)CC1	x	x	1.8	x
COc1cccc(NC(=O)Nc2ccc(Cc3ccncc3)cc2)c1	70.2*	-0.5	1.6	1.2
CCc1nc2ccccc2c(=O)n1NC(=O)c1c(O)c2cccc3c2n(c1=O)CCC3	94.5*	5.6	0.8	-2.0
Cc1ccc(C)c(-n2nnnc2SCC(=O)NCCC2=CCCCC2)c1	85.8*	-2.7	0.8	-0.3
Cc1cc(C)cc(CC(=O)N2CCC2(C)C(=O)NS(=O)(=O)c2ccc(C(C)(C)C)cc2)c1 (centres undefined)	x	x	-0.9	x
CCCSC1=N/C(=C\c2ccc3c(c2)OCO3)C(=O)S1	56.7	2.6	-1.4	-0.8
CCCC1Cc2c(sc3nc(SC)nc(N)c23)CO1 (centres undefined)	74.5*	-1.1	3.7	2.0
CC1(C(=O)NS(=O)(=O)c2ccc(Cl)cc2)CCN1C(=O)CCC1CCCC1 (centres undefined)	x	x	0.5	x
N#CC(C(=O)Nc1ccc(Cl)cc1)=C1Nc2ccccc2N1	90.1*	4.3	0.1	1.5
SMILES	CHOP inh	UPR XBP1 act	FXN GAA850 act	UPR CHOP act
Cc1ccc([C@H]2N[C@]3(CCCN(Cc4ccco4)C3=O)[C@H]3C(=O)N(C)C(=O)[C@@H]23)cc1	x	x	0.0	x
O=C1N/C(=C\c2ccc(N3CCOCC3)c(F)c2)C(=O)N1Cc1ccccc1	85.1*	11.7	-2.9	4.1
O=C(NCc1ccccc1OC(F)(F)F)C1CCC(=O)N(CCCN2CCOCC2)C1 (centres undefined)	x	x	0.2	x
CC1CCN(c2ccccc2NC(=O)c2cc([N+](=O)[O-])ccc2N2CCOCC2)CC1	x	-3.3	12.3*	10.1
O=C1/C(=C\c2ccc(O)cc2)SC(=S)N1c1cccnc1	78.4*	3.9	-1.6	1.6
CCN(CC)c1ccc(/C=N/Nc2nc3ccccc3[nH]2)c(O)c1	82.7*	23.5	-11.1	13.3

From PubChem BioAssay
